Experimental data from PubChem BioAssay.
Activity calls are given as the source filed them.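 How the source made its calls, unless noted: active means viability at or below 10% of carrier control in both of two separate runs; inconclusive means viability at or below 10% in only one of the two runs; inactive means the rest.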

How the values were obtained:
[1] = Her2 expression decrease, cell viability multiplex – SKBR3 breast tumor cells, AlphaScreen, ATP viability, primary screen (AID 461;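 active means Her2 level under about 52% in both replicate screens, with viability over 70% of control, limit read from the data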;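 on Her2 level: lower value means less Her2 protein in the cells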;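 on viability: percent of carrier control wells set as 100% viability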); settings: SKBR3 Her2 protein level, 18-24 h, measured here: SKBR3 viability, ATP luminescence, at 10 µM
[2] = target: Receptor tyrosine-protein kinase erbB-2 (Homo sapiens) (UniProt P04626); experiment: as above; settings: 18-24 h, at 10 µM, stronger effect = lower value
[3] = reduced viability of SK-BR-3 breast cancer cells – cell-based, 24 h, human, pilot screen (AID 572); settings: SK-BR-3 viability, CellTiter-Glo luminescence, at 10 µM, stronger effect = lower value;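 further: compound exposure lasted between 18 and 24 h rather than exactly 24 h; 100% = carrier-treated control wells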
[4] = HUVEC growth inhibition – cell-based, human, primary screen (AID 575;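 active means viability at or below 30% in both replicate assays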;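 further: 100% = median of untreated cell wells with 0.1% DMSO on each plate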); settings: HUVEC proliferation, CellTiter-Glo luminescence, 72 h; at 10 µM; stronger effect = lower value
Procedure, shortened: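 Test system – primary HUVEC, no more than 12 passages · Dosing – one dose, 10 µM final, 0.1% DMSO · Times – 72 h treatment at 37 °C · Measured by – ATP-based CellTiter-Glo luminescent read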

[5] = H69AR cell proliferation blockers – human, duplicate replicates, primary screen (AID 580;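 active means viability at or under a set limit in both replicates, limit being median viability minus 3 SD, cut at about 48% in these data, passing the limit was not always enough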;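 further: 100% = mean luminescence of untreated wells and 0% = no signal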); settings: H69AR lung tumor cells viability, ATP luminescence, 72 h; at 10 µM; stronger effect = lower value
[6] = MRP1 drug-resistance reversers in H69AR cells – cell-based, doxorubicin co-treatment, pilot screen (AID 601;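 active means viability loss from added drug above about 55%, and viability with drug at most 40%, in both replicates, limit read from the data, passing the limit was not always enough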); settings: CellTiter-Glo, 72 h, at 10 µM; for differential viability (reversal): stronger effect = higher value
[7] = yeast transport mutant growth inhibition pilot in 384-well plates, post-Golgi transport modulator project (AID 636; in the data active means inhibition above about 31%); settings: absorbance 615 nm, about 18 h, stronger effect = higher value
[8] = growth suppression of yeast trafficking mutant, preliminary HTS, modulators of trafficking downstream of Golgi apparatus project, 1536-format plate, OD 615 nm (AID 637; in the data active means inhibition above about 30%); settings: yeast transport mutant growth, absorbance 615 nm, 18 h; stronger effect = higher value
[9] = H69AR cells + 2 uM doxorubicin, measured here: viability with 2 uM doxorubicin, stronger effect = lower value
[10] = H69AR cells, compound alone cytotoxicity

Sequence of Receptor tyrosine-protein kinase erbB-2 (Homo sapiens) (P04626 whole entry, looked up): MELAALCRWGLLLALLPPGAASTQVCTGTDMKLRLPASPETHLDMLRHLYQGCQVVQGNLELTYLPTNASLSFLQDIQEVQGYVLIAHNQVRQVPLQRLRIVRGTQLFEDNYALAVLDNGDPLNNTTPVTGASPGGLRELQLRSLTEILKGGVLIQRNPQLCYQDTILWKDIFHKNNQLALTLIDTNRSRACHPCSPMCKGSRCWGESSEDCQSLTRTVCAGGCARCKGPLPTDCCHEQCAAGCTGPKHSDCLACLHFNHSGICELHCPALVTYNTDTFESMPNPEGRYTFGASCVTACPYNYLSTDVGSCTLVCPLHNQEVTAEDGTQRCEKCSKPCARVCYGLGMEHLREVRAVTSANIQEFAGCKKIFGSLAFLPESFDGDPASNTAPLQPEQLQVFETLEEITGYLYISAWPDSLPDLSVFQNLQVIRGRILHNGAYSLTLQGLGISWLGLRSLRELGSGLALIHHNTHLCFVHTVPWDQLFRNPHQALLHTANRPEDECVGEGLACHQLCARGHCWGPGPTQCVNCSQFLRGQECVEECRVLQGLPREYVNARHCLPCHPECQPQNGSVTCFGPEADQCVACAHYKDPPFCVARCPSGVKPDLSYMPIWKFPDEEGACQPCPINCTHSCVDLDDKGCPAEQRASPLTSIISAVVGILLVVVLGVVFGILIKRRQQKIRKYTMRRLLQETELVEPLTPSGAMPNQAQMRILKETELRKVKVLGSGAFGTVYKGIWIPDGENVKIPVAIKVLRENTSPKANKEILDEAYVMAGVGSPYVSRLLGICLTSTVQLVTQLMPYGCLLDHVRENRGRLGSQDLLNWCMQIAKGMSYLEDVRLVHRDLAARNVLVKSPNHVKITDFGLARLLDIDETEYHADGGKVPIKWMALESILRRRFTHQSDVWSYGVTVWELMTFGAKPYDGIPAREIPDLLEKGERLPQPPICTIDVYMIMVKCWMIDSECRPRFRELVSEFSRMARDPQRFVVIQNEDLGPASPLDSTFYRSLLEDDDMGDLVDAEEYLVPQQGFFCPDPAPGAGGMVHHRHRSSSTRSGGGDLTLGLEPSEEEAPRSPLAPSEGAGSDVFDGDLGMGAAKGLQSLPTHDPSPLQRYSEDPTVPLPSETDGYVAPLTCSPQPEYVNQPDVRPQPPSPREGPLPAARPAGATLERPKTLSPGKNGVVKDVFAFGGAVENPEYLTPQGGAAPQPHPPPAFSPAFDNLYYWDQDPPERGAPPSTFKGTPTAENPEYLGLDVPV

Structure (SMILES)	viability [1]	Her2 level [2]	viability [3]	viability [4]	viability [5]	differential viability (reversal) ([6]; H69AR cells + 2 uM doxorubicin)	viability [6, 9]	viability [6, 10]	inhibition [7]	inhibition [8]
CCNS(=O)(=O)c1c(C)cc(N2CCCC2=O)cc1C	95.5%	109% (inactive)	95.5% (inactive)	112% (inactive)	98.8% (inactive)	8.17% (inactive)	90.6%	98.8%	-3.87% (inactive)	-1.31% (inactive)
O=C(Nc1cccnc1)Nc1ccc2c(c1)OCO2	102%	74% (inactive)	102% (inactive)	78.1% (inactive)	82.7% (inactive)	12.9% (inactive)	69.8%	82.7%	-2.24% (inactive)	6.03% (inactive)
CCOc1ccc(C(=O)CN2CCN(S(=O)(=O)c3ccc(OC)cc3)CC2)cc1	99.5%	88% (inactive)	99.5% (inactive)	91.2% (inactive)	86.7% (inactive)	-8.05% (inactive)	94.7%	86.7%	-3.68% (inactive)	-8.33% (inactive)
Cc1nc2ccccn2c1P(=O)(N1CCCCC1)N1CCCCC1	92.5%	112% (inactive)	92.5% (inactive)	117% (inactive)	91% (inactive)	1.72% (inactive)	89.3%	91%	-2.93% (inactive)	0% (inactive)
CCOC(=O)CSc1ncnc2c1cnn2-c1ccc(C)cc1	103%	88.5% (inactive)	103% (inactive)	75% (inactive)	90.6% (inactive)	-0.755% (inactive)	91.4%	90.6%	-6.4% (inactive)	0.33% (inactive)
CCSc1nnc(NC(=O)C(CC)(C(F)(F)F)C(F)(F)F)s1	79.5%	120% (inactive)	79.5% (inactive)	68.9% (inactive)	74% (inactive)	0.58% (inactive)	73.4%	74%	0.41% (inactive)	33.3% (active)
CSCCC(NC(=O)c1occc1C)C(=O)O (stereo not given)	93.5%	94.5% (inactive)	93.5% (inactive)	103% (inactive)	103% (inactive)	12.8% (inactive)	89.8%	103%	-2.63% (inactive)	2.83% (inactive)
CC(=O)Nc1ccc(S(=O)(=O)NCC2CCC(C(=O)NCCCN3CCCC3=O)CC2)cc1 (stereo not given)	107%	91.5% (inactive)	107% (inactive)	92.4% (inactive)	94.3% (inactive)	6.51% (inactive)	87.8%	94.3%	-4.13% (inactive)	1.45% (inactive)
O=C1Nc2ccccc2OC1CC(=O)N1CCCC1 (stereo not given)	88.5%	91.5% (inactive)	88.5% (inactive)	94.7% (inactive)	102% (inactive)	11.9% (inactive)	90.5%	102%	-2.53% (inactive)	0.66% (inactive)
CCOc1ccc(N(CC(=O)NC2CCCC2)S(=O)(=O)c2c(C)[nH]c(=O)[nH]c2=O)cc1	87%	104% (inactive)	87% (inactive)	96.4% (inactive)	101% (inactive)	17.2% (inactive)	83.4%	101%	0.4% (inactive)	-3.28% (inactive)
Cn1c(/C(C#N)=C/Nc2ccccn2)nc2ccccc21	75%	106% (inactive)	75% (inactive)	110% (inactive)	73.5% (inactive)	-12.4% (inactive)	85.9%	73.5%	4.47% (inactive)	29.5% (inactive)
O=S(NCc1ccco1)C12CC3CC(CC(C3)C1)C2 (stereo not given)	104%	116% (inactive)	104% (inactive)	93.5% (inactive)	88% (inactive)	3.96% (inactive)	84%	88%	-1.08% (inactive)	-5.4% (inactive)
CCOC(=O)c1[nH]c(C)c(C(=O)N(C)C)c1C	110%	88.5% (inactive)	110% (inactive)	103% (inactive)	95.6% (inactive)	-0.97% (inactive)	96.6%	95.6%	-5.79% (inactive)	-7.3% (inactive)
C#CCN1C(=O)C(O)(CC(=O)c2cccc(OC)c2)c2ccccc21 (stereo not given)	100%	84% (inactive)	100% (inactive)	93.3% (inactive)	21.7% (active)	-16.6% (inactive)	38.3%	21.7%	-7.03% (inactive)	1.67% (inactive)
